Bioassay records as filed in PubChem.
In the library only some 1.5% were active in any assay of this set; here they are far more common.
APJ antag: APJ receptor antagonism | P35414 | CHO-K1 APJ beta-arrestin complementation, luminescence | inhibition, % at 20 µM | actives 0.32% (n = 330,000);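 active = inhibition above about 40% at 20 µM, limit read from the data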;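 also: cells challenged with 10 nM apelin-13 agonist together with compound; plate controls were apelin-13 plus DMSO wells for no effect and DMSO wells lacking apelin-13 for full effect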
CXCR6 inh: inhibitors of human CXCR6 receptor. O00574. CHO-K1 PathHunter CXCR6 beta-arrestin, luminescence. inhibition, % at 20 µM. actives 0.36% (n = 360,000); in the data active = inhibition above about 34%, passing the limit was not always enough;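 also: antagonist mode with CXCL16 agonist at 10 nM final; 0% = 10 nM CXCL16 with DMSO and 100% = unstimulated wells without agonist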
Target sequence (O00574 whole entry, looked up): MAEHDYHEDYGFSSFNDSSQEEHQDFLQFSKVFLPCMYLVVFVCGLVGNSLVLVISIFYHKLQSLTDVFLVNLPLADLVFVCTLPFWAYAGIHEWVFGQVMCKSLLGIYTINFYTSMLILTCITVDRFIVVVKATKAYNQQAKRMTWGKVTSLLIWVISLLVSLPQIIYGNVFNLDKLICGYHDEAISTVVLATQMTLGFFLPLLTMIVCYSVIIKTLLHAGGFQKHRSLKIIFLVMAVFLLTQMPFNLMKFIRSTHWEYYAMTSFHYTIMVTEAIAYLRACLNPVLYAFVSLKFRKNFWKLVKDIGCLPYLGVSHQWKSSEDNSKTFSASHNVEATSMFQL
EBI2 antag: antagonists of human EBI2 receptor | AID 651636 | EBI2 beta-arrestin recruitment, luminescence, 7a,25-OHC stimulated | P32249 | actives 0.81% (n = 360,000) | inhibition, % at 5 µM; in the data active = inhibition above about 38%;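 also: enzyme fragment complementation signal reports receptor beta-arrestin coupling in cells; 0% = agonist plus DMSO wells and 100% = wells without agonist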
CCR6 antagonist: antagonists of human CCR6 receptor. CHO-K1 CCR6 PathHunter beta-arrestin, luminescence, CCL20-stimulated. inhibition, % at 20 µM. actives 0.49% (n = 340,000);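 active = compounds whose inhibition of the agonist-driven luminescence signal at 20 µM reaches about 50%, limit read from the data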;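 also: cells stimulated with CCL20 at 14 nM final; plate controls were DMSO with CCL20 for no effect and DMSO without agonist for full effect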
APJ agonist: agonists of human APJ apelin receptor; P35414; CHO-K1 APJ PathHunter beta-arrestin, luminescence; 0% DMSO wells, 100% apelin; activation, % at 20 µM; actives 0.11% (n = 330,000); AID 2520;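 active = activation more than six SD over the plate average, tested at 20 µM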;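 also: 0% = DMSO alone and 100% = apelin-13 at 10 nM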
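Assay system: engineered CHO-K1 APJ arrestin reporter cells; Amount: 1000 CHO-K1 reporter cells seeded per well; Dosing: one dose, 20 µM compound, 1% DMSO; Times: compound stimulation 90 min at 25 °C, detection 60 min; Measured by: luminescent beta-gal fragment complementation, chemiluminescent substrate; Read-out: APJ–arrestin association signal; Controls: DMSO vs Apelin-13 10 nM.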
Active calls of the source: *; . = no result given.

SMILES	APJ antag	CXCR6 inh	EBI2 antag	CCR6 antagonist	APJ agonist
CSc1nc(-c2ccccc2)nc(N2CCOCC2)c1C(C)=O	16	8	3	5	-2
O=C(CCCN1C(=O)/C(=C/c2ccccc2Cl)SC1=S)NNC(=O)c1ccccc1	14	11	42*	16	-4
O=S(=O)(Nc1ccc(Cl)cn1)c1ccc2c(c1)OCCO2	-4	3	1	-7	12
Nc1c(S(=O)(=O)O)cc(NC(=O)c2ccccc2)c2c1C(=O)c1ccccc1C2=O	1	29	11	55*	-1
Cn1c(C(=O)N2CCN(c3ccc(Cl)cc3)CC2)cc2c(=O)[nH]c3ccccc3c21	-22	-2	83*	-10	23
Cc1cc(C)c2c(=N)c3ccccc3n(CCCCCCCCn3c4ccccc4c(=N)c4c(C)cc(C)nc43)c2n1	.	40*	14	107*	.
N#C/C(C(=O)Nc1ccc(Cl)cc1)=C(/S)Nc1ccccc1	0	1	57*	8	2
Cn1cnc([N+](=O)[O-])c1NC(C)(C)C	13	1	-4	-4	-4
O=C(Nc1ccccc1N1CCOCC1)c1ccccc1[N+](=O)[O-]	-25	3	1	16	0
CC1=NN(C(=O)c2ccc(Cl)cc2)C(O)(c2ccccc2)C1 (configuration not stated)	15	18	1	55*	-5
c1cnc2ccc3ncccc3c2c1	-3	-9	-8	-3	-1
O=C(NN=C1c2ccccc2-c2ccccc21)c1cccc(Br)c1	40	46*	13	47	-4
N#C/C(=C\c1ccc(O)c(O)c1)C(=O)N1CCCC1	22	20	8	19	-1
COc1cc(/C=C2/C(=O)NN(c3ccc(Cl)cc3)C2=O)cc(Br)c1O	24	26	-9	25	-6
O=C(c1ccccc1)N1CCN(c2ccc([N+](=O)[O-])c(N3CCOCC3)c2)CC1	9	4	-3	6	-4
COc1cccc(C(C[N+](=O)[O-])c2c(C)[nH]n(-c3ccccc3)c2=O)c1 (configuration not stated)	-12	8	-36	12	4
CCOC(=O)C1=C(CSc2nccn2C)NC(=O)NC1c1cc(C)ccc1C (configuration not stated)	-17	7	5	5	-4
O=C(Cc1cccs1)N(CC1CCCO1)C1(C(=O)NC2CCCC2)CCCCC1 (configuration not stated)	13	4	12	5	-3
CCO[C@@H]1OC(C(=O)N2CCN(Cc3ccccc3)CC2)=C[C@H](c2ccc(Br)cc2)[C@H]1CCCO	7	48*	37	58*	-7
CSc1ncccc1C(=O)OCC(=O)c1ccccc1	9	2	-1	18	-4
COc1ccc(NC(=O)Cn2nc(C(=O)O)c3ccccc3c2=O)cc1OC	9	-1	-12	10	-5
O=C(CSC1=Nc2ccccc2C2CC=NN12)Nc1ccc2c(c1)OCO2 (configuration not stated)	.	29	5	54*	.
CN(C)c1ccc(/C=C/C=C2/SC(=S)N(c3ccccc3)C2=O)cc1	39	52*	9	45	-6
Cc1ccc(Cc2cnc(NC(=O)/C(C#N)=C/c3ccc(-c4ccc([N+](=O)[O-])cc4)o3)s2)cc1	38	39	14	59*	-11
O=C(NCc1ccc(Cl)cc1)c1cccc(S(=O)(=O)N2CCCC2)c1	1	-3	-6	16	-4
SMILES	APJ antag	CXCR6 inh	EBI2 antag	CCR6 antagonist	APJ agonist
COc1ccc(-c2sc(NC(=O)c3ccc(C)cc3)nc2-c2ccc([N+](=O)[O-])cc2)cc1	14	20	7	52*	-2
C=CCn1nc([N+](=O)[O-])nc1Sc1cccc2cccnc12	27	47*	36	64*	-3
CCC(=O)N1CCN(c2ccc(NC(=O)c3cc4ccccc4o3)cc2Cl)CC1	-17	-5	-25	-4	23
CN(C)C(=O)CCc1ccc2c3c([nH]c2c1)[C@]1(C)[C@@H](C(=O)N2CCOCC2)C[C@H](CC(=O)NCCC2=CCCCC2)C(=O)N1CC3	.	8	-3	17	.
CC1CCCN(C2=NC(=O)/C(=C/c3cn(-c4ccccc4)nc3-c3cccc(S(=O)(=O)N(C)C)c3)S2)C1 (configuration not stated)	7	17	68*	-7	-1
Oc1c(C(Nc2ccccn2)c2cccnc2)cc(Cl)c2cccnc12 (configuration not stated)	24	2	50*	-10	0
COc1ccccc1/C=C/C(=O)Oc1cccc2cccnc12	1	3	0	13	-3
CCCCn1c(N)c(N(CCOC)C(=O)COC(=O)CCOc2ccc(C)cc2)c(=O)[nH]c1=O	12	8	11	-2	-4
O=C(CSc1nc(-c2ccco2)cc(C(F)(F)F)n1)NCCCn1ccnc1	-6	48*	-4	-5	-2
Cc1ccc2ccc(C(Nc3cccc(C(F)(F)F)c3)c3cccnc3)c(O)c2n1 (configuration not stated)	21	40*	19	53*	-6
Cc1cccc(Nc2nc(-c3sc(C)nc3C)cs2)c1	-3	6	57*	-10	-1
CCCC(=O)N1CCC(Cc2ccccc2)CC1	4	9	4	1	2
CC(C)(C)S(=O)N1Cc2cc(C(=O)NCc3ccc4c(c3)OCO4)nc(-c3cccc(-c4ccncc4)c3)c2[C@H]1CCO (some centres not stated)	.	0	-9	.	.
CCCn1nnc(NC(=S)NC(=O)Cc2ccccc2)n1	25	26	-2	43	-5
Cc1ccc(/C=C/C(=O)NCCc2ccccc2)o1	15	7	6	83*	-3
CN(C)c1ncc(C2=C(Cl)C(=O)C(N3CCCC3)=C(Cl)C2=O)s1	-20	14	-9	91*	8
COc1ccc(NC(=O)C2Cc3c(-c4ccc5c(c4)OCO5)ccnc3O2)cc1 (configuration not stated)	.	2	-8	.	.
O=C(NC(=S)/C(=C1\CCCCCN1)[N+](=O)[O-])c1ccccc1	7	5	-9	6	-3
COc1cc2ccccc2cc1C(=O)Nc1ccc(Br)cn1	7	-17	47*	2	2
O=[N+]([O-])c1cccc(/C=N/Nc2nc(C(Cl)(Cl)Cl)nc3ccccc23)c1	-41	-5	-2	-4	15*
O=C(Cn1c(C(=O)c2ccccc2)nc2ccccc21)c1ccc(Cl)cc1	.	11	-11	20	.
CCOC(=O)Cn1c(=NC(=O)C2COc3ccccc3O2)sc2cc(S(N)(=O)=O)ccc21 (configuration not stated)	5	10	0	8	1
O=C1C=CC(=O)N1c1ccccc1N1C(=O)C=CC1=O	.	72*	25	108*	.
CC1=C(C)/C(=N\OS(=O)(=O)c2ccc(C)cc2)C=CC1=O	.	55*	7	76*	.
